These molecules were tested on Mycobacterium tuberculosis (assay: Inhibition of Mycobacterium tuberculosis ThyX at 100 uM preincubated with enzyme followed by [5-3H]dUMP substrate addition measured after 30 mins in presence of 5,10-methylenetetrahydrofolate,NADPH and FAD by liquid scintillation counting).
Outline: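 Recombinant Mtb ThyX (purified per an earlier protocol) tested at 100 µM per compound. Tritium release assay: formation of tritiated water from loss of 3H at the 5-carbon of the dUMP pyrimidine ring, with dUMP as competing substrate. Read-out is percent inhibition. 5-FdUMP served as reference compound.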

Going from `CC[C@H](Sc1n[nH]c(=O)[nH]c1=O)C(=O)O` to `C[C@@H](Sc1n[nH]c(=O)[nH]c1=O)C(=O)O`, the inhibition rises from 5.7% to 6.1%.

First: CCCC(=O)C1C(=O)NC(=O)NC1=O
Second: O=c1[nH][nH]c(=O)c2[nH]cnc12
The inhibition of the first is higher: 11% for the first, 7.1% for the second.

First: O=c1[nH]nc(-c2ccccc2)c2nc[nH]c12
Second: O=c1[nH]nc(Cl)c2nc[nH]c12
The inhibition of the first is lower: 15% for the first, 29% for the second.

First: O=c1[nH][nH]c(=O)c2nc3ccccc3nc12
Second: O=c1[nH][nH]c(=O)c2nccnc12
The inhibition of the first is higher: 10% for the first, 5.3% for the second.

Compared with `COc1ccc2[nH]c3c(O)nncc3c2c1`, `CSc1n[nH]c(=O)c2[nH]cnc12` is higher in inhibition: 7% for the first, 10% for the second.

Going from `Cc1nnc(Cl)c2ncn(C)c12` to `O=c1[nH]c(=O)n([C@H]2C[C@H](O)[C@@H](COP(=O)(O)O)O2)cc1F`, the inhibition rises from 14% to 97.3%.

— ChEMBL document CHEMBL3860049, “Virtual Screening and X-ray Crystallography Identify Non-Substrate Analog Inhibitors of Flavin-Dependent Thymidylate Synthase” (J Med Chem, 2016)
